Published values collected from several papers.
Lines come from different studies, so protocols differ.
Target: Phosphatidylinositol 4-phosphate 5-kinase type-1 gamma (PIP5K1C, Homo sapiens, UniProt O60331)

O=C(NCCCN1CCOCC1)c1ccc(Nc2ncc(Cl)c(-c3ccc(Cl)s3)n2)cc1
remaining binding (binding, competition with immobilised ligand; 1 µM): 59%

CCOCCn1cc(C(=O)Nc2ccc(-n3nc(-c4cccnc4)cc3C(F)(F)F)cn2)ccc1=O
remaining binding (cell-free assay, competition with immobilised ligand; 1 µM): 100%

N[C@H]1CCN(c2nccc(-c3cnn4ncccc34)n2)C1
remaining binding (binding; 1 µM): 63%

Nc1ncc2c(n1)-c1c([nH]c3ccc(C#CC4CC4)cc13)CCCC2
remaining binding (binding, competition with immobilised ligand; 1 µM): 57%

C[C@@]1(Cc2ccc(C#N)cc2)C(=O)N(c2cc(Cl)cc(Cl)c2)c2ncc(C(=O)NC3(c4nc(C5CCC5)no4)CC3)n21
remaining binding (cell-free assay, competition with immobilised ligand; 1 µM): 100%

CN(CCCC(F)(F)F)c1nccc(-c2cnn3ncccc23)n1
remaining binding (binding; 1 µM): 77%

COc1cnc(Nc2cccc(S(N)(=O)=O)c2)nc1N1CCN(c2ccccc2)C(=O)C1
remaining binding (binding, competition with immobilised ligand; 1 µM): 95%

O=C(O)c1cc(-c2ccc(C3CCNCC3)cc2)c2ccc(-c3ccc(C(F)(F)F)cc3)cc2c1
remaining binding (cell-free assay, competition with immobilised ligand; 1 µM): 100%

CN(c1nccc(-c2cnn3ncccc23)n1)C1CC1
remaining binding (binding; 1 µM): 100%

COc1cnc(Nc2cccc(S(N)(=O)=O)c2)nc1N1CCN(c2ccccc2)CC1
remaining binding (binding, competition with immobilised ligand; 1 µM): 100%

F[C@@H]1CCN(c2nccc(-c3cnn4ncccc34)n2)C1
remaining binding (binding; 1 µM): 100%

COc1ncc2cc3ccccc3nc2c1C#N
remaining binding (cell-free assay, competition with immobilised ligand; 5 µM): 89%

O=C(c1ccc(Nc2ncc(Cl)c(-c3ccc(Cl)s3)n2)cc1)N1CCC(N2CCCC2)CC1
remaining binding (binding, competition with immobilised ligand; 1 µM): 72%

O=C(Nc1c[nH]nc1C(=O)NC1CCNCC1)c1cc(F)cc(F)c1
remaining binding (binding, competition with immobilised ligand; 1 µM): 87%

CN(C(=O)c1ccccc1)c1cc(N(C)c2ccc3c(c2)CCc2ccc(C(=O)NCCN4CCOCC4)cc2C3=O)ccc1F
remaining binding (cell-free assay, competition with immobilised ligand; 1 µM): 80%

Cc1cnn2ncc(-c3ccnc(N(C)C)n3)c2c1
remaining binding (binding; 1 µM): 100%

O=C(N[C@H]1CCCCC/C=C\C2C[C@@]2(C(=O)O)NC(=O)[C@@H]2C[C@@H](Oc3ccncc3)CN2C1=O)OC1CCCC1 (stereo partly drawn)
remaining binding (binding, competition with immobilised ligand; 1 µM): 100%

C[C@@H]1CCN(c2nccc(-c3cnn4ncccc34)n2)C1
remaining binding (binding; 1 µM): 99%
